The target of data set [1] is Rho-associated protein kinase 2 (Homo sapiens, UniProt O75116). Kind of data set: Inhibition of recombinant ROCK2. The gist of the method: (§1)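 Purified recombinant kinases under optimized conditions with peptide substrates. ATP was set at each kinase's Km. Phosphorylation was read by microfluidic mobility-shift separation of substrate and product; IC50 determined.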

For the next data set, the system named is RT-112. The experiment in a line: Antitumor activity against human RT112 cells xenografted in nude Rowett rat assessed as tumour stasis at 5 mg/kg, po qd administered for 20 days. On the set-up: dose 5 mg/kg. The class given is functional, organism-based. The essentials: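 Female nude Rowett rats aged 6–9 weeks were given 1×10^6 RT112 cells subcutaneously in HBSS/50% Matrigel. Treatment began at about 100 mm3 mean tumor volume (n = 8): monophosphate salt in acetate buffer pH 4.6/PEG300 (1:1) by gavage, 5 mL/kg, at 5, 10, 15 mg/kg/qd free base for 20 days. Tumors were measured by caliper (L×W×H×π/6). Readouts were T/C and % regression from start volume.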

Data set [2] has as its system Rattus norvegicus. The experiment in a line: Inhibition of FGFR autophosphorylation in RT112 tumour bearing nude Rowett rat assessed as decrease in pMAPK concentration at 8.51 mg/kg, po administered as a single dose after 16 hrs by Western blot analysis. On the set-up: dose 8.51 mg/kg. It is filed as functional, organism-based. The essentials: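 RT112 subcutaneous xenografts in female nude Rowett rats (n = 4). Single oral gavage of the monophosphate salt at 4.25 or 8.51 mg/kg (free base equivalents) in acetic acid–acetate buffer pH 4.6/PEG300 (1:1). Tumors were collected at time points up to 24 h, frozen, homogenized and lysed. Western blots probed pFRS2(Tyr196) and pMAPK, with total FRS2, total MAPK or β-tubulin as loading controls.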
(A western blot detects proteins with antibodies after separation by electrophoresis.)

In data set [3] the target is Non-receptor tyrosine-protein kinase TYK2 (Homo sapiens, UniProt P29597). Kind of data set: Inhibition of recombinant TYK2. The gist of the method:
(§2)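 Purified recombinant kinases were tested under optimized conditions with peptide substrates. ATP was set at each kinase's Km. Phosphorylation was read out by microfluidic mobility shift, and IC50 values were determined.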

Data set [4] has as its target MAP kinase-interacting serine/threonine-protein kinase 1 (Homo sapiens, UniProt Q9BUB5). The experiment in a line: Inhibition of recombinant MNK1. The gist of the method: as §1
Data set [5] concerns the target Proto-oncogene tyrosine-protein kinase Src (Homo sapiens, UniProt P12931). Kind of data set: Inhibition of recombinant SRC. The gist of the method: as §2
A further data set deals with Cytochrome P450 2D6 (Homo sapiens, UniProt P10635). Kind of data set: Inhibition of CYP2D6 using AMMC as substrate. The class given is ADME. The gist of the method: (§3)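 Human CYP450 inhibition was measured with isoform-specific fluorogenic probe substrates: CEC for 1A2 and 2C19, MFC for 2C9, AMMC for 2D6. Incubation was at 37 °C with an NADPH-regenerating system in 384-well format. Metabolite was quantified by fluorescence, and IC50 was obtained by curve fitting.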
Sequence of Cytochrome P450 2D6 (P10635 whole entry, canonical isoform): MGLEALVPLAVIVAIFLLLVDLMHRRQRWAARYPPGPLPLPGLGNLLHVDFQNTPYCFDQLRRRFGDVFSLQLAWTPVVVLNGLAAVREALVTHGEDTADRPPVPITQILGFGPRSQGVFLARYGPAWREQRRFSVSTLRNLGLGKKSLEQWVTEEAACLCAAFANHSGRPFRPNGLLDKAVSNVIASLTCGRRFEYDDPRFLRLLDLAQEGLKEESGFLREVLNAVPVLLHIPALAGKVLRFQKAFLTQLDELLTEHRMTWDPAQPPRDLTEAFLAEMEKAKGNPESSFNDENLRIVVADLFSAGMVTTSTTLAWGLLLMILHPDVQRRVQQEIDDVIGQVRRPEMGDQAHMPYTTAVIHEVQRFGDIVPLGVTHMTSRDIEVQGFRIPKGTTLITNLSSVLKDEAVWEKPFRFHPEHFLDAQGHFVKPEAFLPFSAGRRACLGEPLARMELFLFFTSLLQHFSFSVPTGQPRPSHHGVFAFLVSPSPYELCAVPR

The subject of a further data set is Mus musculus. The experiment in a line: Toxicity in athymic nude mouse xenografted with human RT112 cells assessed as weight loss at 10 mg/kg, po administered for 12 days. The class given is organism-based, RT-112. Conditions: in vivo, 288 h. On the set-up: dose 10 mg/kg, route oral. The gist of the method: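 Female athymic nude mice carried orthotopic RT112/luc1 bladder tumors. Starting 14 days after inoculation, they were dosed orally at 0, 10 or 30 mg/kg/qd for 12 days as a suspension in PEG300/D5W (2:1). Body weight was recorded during treatment. Data are means ± SEM; ANOVA with Dunnett's test versus vehicle.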
In general terms: Xenograft models place foreign cells or tissue in a host animal.

For data set [6], the system named is Rattus norvegicus. The experiment in a line: Toxicity in nude Rowett rat xenografted with human RT112 cells assessed as morbidity at 5 mg/kg, po qd administered for 20 days. To be noted: in vivo, 480 h. Set-up: dose 5 mg/kg, route oral. It is filed as organism-based, RT-112. The gist of the method: (§4)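 Female nude Rowett rats carried subcutaneous RT112 tumors (1 × 10^6 cells in Matrigel), starting at about 100 mm3. The monophosphate salt was gavaged daily for 20 days at 5, 10 or 15 mg/kg (free base) in acetate buffer pH 4.6/PEG300 (1:1), n = 8. Body weight and morbidity were monitored; ANOVA with Dunnett's test.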

For data set [7], the target named is Vascular endothelial growth factor receptor 2 (Homo sapiens, UniProt P35968). The experiment in a line: Inhibition of recombinant VEGFR2. The gist of the method: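 Purified recombinant kinases under optimized conditions, with peptide substrates and ATP at each kinase's Km. Phosphorylation was read out by microfluidic mobility shift, and IC50 values were obtained.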
Sequence of Vascular endothelial growth factor receptor 2 (P35968 whole entry): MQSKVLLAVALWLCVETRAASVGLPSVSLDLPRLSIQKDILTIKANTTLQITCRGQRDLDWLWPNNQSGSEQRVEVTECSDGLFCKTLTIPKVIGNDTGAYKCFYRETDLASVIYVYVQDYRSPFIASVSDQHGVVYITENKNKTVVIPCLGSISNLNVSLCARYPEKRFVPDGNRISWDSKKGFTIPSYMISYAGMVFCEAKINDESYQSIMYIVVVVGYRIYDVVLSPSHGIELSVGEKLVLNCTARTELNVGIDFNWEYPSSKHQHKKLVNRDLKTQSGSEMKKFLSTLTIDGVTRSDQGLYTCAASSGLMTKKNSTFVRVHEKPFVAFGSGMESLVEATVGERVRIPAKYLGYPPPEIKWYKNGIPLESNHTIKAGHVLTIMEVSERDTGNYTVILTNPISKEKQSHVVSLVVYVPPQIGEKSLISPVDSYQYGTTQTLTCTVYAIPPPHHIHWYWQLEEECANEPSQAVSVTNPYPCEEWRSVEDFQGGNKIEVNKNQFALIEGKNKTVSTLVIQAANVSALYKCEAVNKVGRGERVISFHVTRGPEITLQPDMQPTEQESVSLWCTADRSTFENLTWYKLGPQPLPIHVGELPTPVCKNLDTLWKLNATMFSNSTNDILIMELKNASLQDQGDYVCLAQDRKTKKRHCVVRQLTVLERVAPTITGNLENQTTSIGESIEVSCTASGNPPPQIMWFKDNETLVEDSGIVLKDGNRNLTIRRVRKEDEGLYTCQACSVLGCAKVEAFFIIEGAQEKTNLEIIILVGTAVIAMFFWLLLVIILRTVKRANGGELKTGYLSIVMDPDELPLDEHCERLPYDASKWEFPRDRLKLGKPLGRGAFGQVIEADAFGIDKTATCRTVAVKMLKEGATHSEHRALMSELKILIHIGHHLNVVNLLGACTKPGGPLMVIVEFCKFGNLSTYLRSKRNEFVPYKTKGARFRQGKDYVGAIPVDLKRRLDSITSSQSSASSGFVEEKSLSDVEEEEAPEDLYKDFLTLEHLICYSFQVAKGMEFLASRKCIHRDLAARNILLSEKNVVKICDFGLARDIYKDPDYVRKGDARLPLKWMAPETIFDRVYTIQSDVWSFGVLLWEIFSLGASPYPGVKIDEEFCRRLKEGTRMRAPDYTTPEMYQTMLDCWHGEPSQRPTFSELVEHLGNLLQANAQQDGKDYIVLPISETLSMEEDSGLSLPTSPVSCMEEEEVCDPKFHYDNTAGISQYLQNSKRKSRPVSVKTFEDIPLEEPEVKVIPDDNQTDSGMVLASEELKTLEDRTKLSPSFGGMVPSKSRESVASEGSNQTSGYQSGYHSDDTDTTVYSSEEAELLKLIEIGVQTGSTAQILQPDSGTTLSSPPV

The test system of data set [8] is Rattus norvegicus. Kind of data set: Toxicity in nude Rowett rat xenografted with human RT112 cells assessed as weight loss at 15 mg/kg, po qd administered for 20 days. It is filed as organism-based, RT-112. On the set-up: dose 15 mg/kg, route oral. To be noted: in vivo, 480 h. The essentials: as §4
A further data set deals with T1, Cytochrome P450 1A2 (Homo sapiens, UniProt P05177).
T1 sequence (P05177 whole entry): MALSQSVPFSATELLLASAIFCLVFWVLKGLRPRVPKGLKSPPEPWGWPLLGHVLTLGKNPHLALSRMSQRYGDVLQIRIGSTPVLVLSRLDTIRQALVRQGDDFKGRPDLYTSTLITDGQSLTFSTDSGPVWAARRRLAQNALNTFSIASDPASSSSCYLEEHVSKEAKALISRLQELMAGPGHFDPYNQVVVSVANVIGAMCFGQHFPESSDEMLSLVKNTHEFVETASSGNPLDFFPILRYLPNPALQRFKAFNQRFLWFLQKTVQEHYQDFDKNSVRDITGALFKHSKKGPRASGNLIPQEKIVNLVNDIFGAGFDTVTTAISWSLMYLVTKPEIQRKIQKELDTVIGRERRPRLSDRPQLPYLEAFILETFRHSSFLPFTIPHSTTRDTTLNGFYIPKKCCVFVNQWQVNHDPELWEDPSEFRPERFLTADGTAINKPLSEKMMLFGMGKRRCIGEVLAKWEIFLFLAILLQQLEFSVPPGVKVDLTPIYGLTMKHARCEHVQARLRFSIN
Kind of data set: Inhibition of CYP1A2 using CEC as substrate. It is filed as ADME. The essentials:
as §3

Data set [9] has as its target Tyrosine-protein kinase JAK2 (Homo sapiens, UniProt O60674). Kind of data set: Inhibition of recombinant JAK2. The gist of the method:
as §2

The nature of data set [10]: Inhibition of recombinant PKA. The gist of the method:
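Purified recombinant kinases with peptide substrates and ATP at each kinase's Km. Read-out was microfluidic mobility shift.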

The test system of the next data set is J82. The experiment in a line: Antiproliferative activity against human J82 cells after 72 hrs. It is filed as functional, cell-based. Conditions: J82, 72 h. The essentials: (§5)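 Bladder cancer lines from ATCC or DSMZ were seeded in 96-well plates (RT4, RT112 at 8500 cells/well; others at 5000 cells/well) in growth medium. Compound dilutions or DMSO were added 24 h later and incubated 72 h. Cells were fixed with glutaraldehyde, stained with 0.05% methylene blue and eluted with 3% HCl, then OD650 nm was read.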

The subject of a further data set is SW780. Kind of data set: Antiproliferative activity against human SW780 cells overexpressing wild type FGFR3 after 72 hrs. It is filed as functional, cell-based. To be noted: SW780, 72 h. The gist of the method: as §5
The nature of data set [11]: Cmax in plasma of RT112/luc1 cells implanted athymic nude mouse at 20 mg/kg, po by LC/MS/MS analysis. It is filed as ADME, organism-based. Set-up: dose 20 mg/kg, route oral. The essentials: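 Female athymic nude mice carried subcutaneous RT112/luc1 tumors (5×10^6 cells, 50% Matrigel; about 300–400 mm3). Dosing was either 5 mg/kg iv by tail vein in NMP/PEG200 (1:9) or 20 mg/kg oral suspension in PEG300/D5W (2:1). Groups of mice (n = 4) were sacrificed at 0.083–24 h. Plasma and tumor levels were measured by LC-MS/MS (LOQ 5 ng/mL, 10 ng/g).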

Calls of active or inactive are those of the source. The calls are words filed in the database; no cut-off is given here.

Sequence of Proto-oncogene tyrosine-protein kinase Src (P12931 2-536 limits assumed): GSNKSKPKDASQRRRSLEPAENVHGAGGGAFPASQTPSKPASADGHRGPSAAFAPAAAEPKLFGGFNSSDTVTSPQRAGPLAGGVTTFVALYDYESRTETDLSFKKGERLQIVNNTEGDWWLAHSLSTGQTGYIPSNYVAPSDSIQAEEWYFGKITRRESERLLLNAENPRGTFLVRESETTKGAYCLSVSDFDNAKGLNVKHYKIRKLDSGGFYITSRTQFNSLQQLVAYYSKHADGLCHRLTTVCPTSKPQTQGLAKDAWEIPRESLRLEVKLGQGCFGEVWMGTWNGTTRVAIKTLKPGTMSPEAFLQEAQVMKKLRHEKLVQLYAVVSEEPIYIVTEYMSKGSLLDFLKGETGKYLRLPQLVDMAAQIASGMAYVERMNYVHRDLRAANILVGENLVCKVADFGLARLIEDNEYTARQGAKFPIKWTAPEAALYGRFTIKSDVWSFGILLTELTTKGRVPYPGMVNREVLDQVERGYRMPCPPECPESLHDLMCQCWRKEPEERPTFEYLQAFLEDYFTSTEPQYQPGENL
Sequence of Tyrosine-protein kinase JAK2 (O60674 whole entry): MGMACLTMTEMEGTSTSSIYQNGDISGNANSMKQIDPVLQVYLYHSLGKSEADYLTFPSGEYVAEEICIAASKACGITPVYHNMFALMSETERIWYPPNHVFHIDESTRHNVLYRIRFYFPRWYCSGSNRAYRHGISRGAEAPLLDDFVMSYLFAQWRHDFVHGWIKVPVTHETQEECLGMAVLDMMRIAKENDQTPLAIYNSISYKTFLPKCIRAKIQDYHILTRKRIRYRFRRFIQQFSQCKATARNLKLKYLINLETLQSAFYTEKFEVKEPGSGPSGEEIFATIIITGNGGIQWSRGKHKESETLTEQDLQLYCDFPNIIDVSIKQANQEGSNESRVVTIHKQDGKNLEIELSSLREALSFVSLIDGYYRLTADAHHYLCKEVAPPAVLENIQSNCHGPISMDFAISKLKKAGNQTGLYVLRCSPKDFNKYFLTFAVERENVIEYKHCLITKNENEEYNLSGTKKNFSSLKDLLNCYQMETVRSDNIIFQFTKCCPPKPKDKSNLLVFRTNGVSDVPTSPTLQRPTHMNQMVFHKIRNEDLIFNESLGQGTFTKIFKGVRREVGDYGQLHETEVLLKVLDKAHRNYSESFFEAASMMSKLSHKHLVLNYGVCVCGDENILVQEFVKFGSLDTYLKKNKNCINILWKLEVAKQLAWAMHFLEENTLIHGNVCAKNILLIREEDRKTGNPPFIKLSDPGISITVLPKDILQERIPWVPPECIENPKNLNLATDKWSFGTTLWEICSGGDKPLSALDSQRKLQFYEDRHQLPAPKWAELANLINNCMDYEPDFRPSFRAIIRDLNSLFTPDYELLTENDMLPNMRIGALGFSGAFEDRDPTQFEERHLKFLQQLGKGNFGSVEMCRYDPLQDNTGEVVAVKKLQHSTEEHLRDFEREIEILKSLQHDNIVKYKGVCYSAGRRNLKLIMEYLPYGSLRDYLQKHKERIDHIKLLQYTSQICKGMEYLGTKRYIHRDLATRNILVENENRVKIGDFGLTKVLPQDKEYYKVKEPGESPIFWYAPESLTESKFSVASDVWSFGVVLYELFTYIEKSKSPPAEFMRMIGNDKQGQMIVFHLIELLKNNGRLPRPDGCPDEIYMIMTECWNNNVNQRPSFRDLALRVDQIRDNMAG
Sequence of Rho-associated protein kinase 2 (O75116 whole entry): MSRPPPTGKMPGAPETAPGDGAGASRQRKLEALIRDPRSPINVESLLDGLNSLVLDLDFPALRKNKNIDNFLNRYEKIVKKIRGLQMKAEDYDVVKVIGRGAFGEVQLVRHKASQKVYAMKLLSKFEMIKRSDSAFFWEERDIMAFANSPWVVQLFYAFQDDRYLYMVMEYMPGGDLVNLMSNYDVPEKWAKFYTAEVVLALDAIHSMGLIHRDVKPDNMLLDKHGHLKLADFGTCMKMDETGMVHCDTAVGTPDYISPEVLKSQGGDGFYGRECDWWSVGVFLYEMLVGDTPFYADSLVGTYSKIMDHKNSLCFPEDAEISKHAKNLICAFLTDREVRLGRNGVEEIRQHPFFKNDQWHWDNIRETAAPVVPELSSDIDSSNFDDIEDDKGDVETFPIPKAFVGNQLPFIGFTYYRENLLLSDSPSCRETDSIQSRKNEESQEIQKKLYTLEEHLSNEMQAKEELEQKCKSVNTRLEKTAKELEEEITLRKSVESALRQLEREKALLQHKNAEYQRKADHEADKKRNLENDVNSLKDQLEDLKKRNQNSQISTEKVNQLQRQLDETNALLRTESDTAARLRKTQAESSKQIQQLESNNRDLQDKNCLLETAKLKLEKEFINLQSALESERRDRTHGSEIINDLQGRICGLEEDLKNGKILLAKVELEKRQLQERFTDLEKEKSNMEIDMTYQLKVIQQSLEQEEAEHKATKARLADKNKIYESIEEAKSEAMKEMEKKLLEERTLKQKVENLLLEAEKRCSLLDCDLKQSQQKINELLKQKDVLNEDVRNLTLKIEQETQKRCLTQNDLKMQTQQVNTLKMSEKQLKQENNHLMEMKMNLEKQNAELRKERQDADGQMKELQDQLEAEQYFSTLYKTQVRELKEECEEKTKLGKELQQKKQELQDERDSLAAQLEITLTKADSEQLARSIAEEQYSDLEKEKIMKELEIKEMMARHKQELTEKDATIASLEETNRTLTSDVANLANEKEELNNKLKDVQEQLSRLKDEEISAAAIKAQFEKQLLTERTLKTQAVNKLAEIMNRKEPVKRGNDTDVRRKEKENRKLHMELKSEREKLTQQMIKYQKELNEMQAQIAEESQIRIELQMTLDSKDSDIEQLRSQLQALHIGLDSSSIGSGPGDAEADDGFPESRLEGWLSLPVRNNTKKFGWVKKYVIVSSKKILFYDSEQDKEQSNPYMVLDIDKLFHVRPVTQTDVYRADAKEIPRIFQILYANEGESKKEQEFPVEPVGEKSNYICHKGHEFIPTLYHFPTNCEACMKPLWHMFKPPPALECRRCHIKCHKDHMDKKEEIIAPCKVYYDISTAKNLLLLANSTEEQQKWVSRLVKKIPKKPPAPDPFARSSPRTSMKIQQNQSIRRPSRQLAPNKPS

For the molecule `CCN1CCN(c2ccc(Nc3cc(N(C)C(=O)Nc4c(Cl)c(OC)cc(OC)c4Cl)ncn3)cc2)CC1.O=P(O)(O)O` [INFIGRATINIB PHOSPHATE], the half-maximal inhibitory concentration (IC50) was greater than 10 µM in [1]; greater than 10 µM in data set [3]; greater than 10 µM in data set [4]; greater than 10 µM in data set [5]; greater than 10 µM against Cytochrome P450 2D6; 0.18 µM in data set [7]. Further, the IC50 was greater than 10 µM at Cytochrome P450 1A2; greater than 10 µM in [9]; greater than 10 µM in [10]; greater than 3 µM in the data set with J82; 0.032 µM with SW780. Also, the result with RT-112 was Active. Also, the inhibition entry with Rattus norvegicus [2] is “Active”. Further, the Activity result in the data set with Mus musculus is reported as “Non-toxic”; with Rattus norvegicus [6], “Non-toxic”; in the data set with Rattus norvegicus [8], 9%. Further, the concentration in [11] peaked (Cmax) at 420 nM.

Broadly, the IC50 is the concentration at which inhibition is half-maximal. One may read the Cmax as the peak of the concentration-time curve.
